From ChEMBL document CHEMBL1138320, “Discovery of potent & selective inhibitors of activated thrombin-activatable fibrinolysis inhibitor for the treatment of thrombosis” (J Med Chem, 2007)

Key:
Carboxypeptidase B2 = molecular target: T1, Carboxypeptidase B2 (Homo sapiens, UniProt Q96IY4); assay: Inhibition of human TAFIa
T1 sequence (Q96IY4 whole entry): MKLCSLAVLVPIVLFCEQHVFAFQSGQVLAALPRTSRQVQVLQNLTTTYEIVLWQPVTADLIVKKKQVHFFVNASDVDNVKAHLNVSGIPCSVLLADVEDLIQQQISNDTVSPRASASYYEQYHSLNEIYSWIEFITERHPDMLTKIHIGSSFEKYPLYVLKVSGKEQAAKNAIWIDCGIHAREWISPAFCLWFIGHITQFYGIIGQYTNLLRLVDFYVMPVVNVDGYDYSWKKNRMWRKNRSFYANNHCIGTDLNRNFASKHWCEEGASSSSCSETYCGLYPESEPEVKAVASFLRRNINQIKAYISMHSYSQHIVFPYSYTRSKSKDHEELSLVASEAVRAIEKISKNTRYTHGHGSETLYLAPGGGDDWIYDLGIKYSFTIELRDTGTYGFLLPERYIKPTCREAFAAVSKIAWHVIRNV

[1] = molecular target: T2, Carboxypeptidase N catalytic chain (Homo sapiens, UniProt P15169); assay: Inhibition of human plasma carboxypeptidase N; type: cell-free
T2 sequence (P15169 whole entry): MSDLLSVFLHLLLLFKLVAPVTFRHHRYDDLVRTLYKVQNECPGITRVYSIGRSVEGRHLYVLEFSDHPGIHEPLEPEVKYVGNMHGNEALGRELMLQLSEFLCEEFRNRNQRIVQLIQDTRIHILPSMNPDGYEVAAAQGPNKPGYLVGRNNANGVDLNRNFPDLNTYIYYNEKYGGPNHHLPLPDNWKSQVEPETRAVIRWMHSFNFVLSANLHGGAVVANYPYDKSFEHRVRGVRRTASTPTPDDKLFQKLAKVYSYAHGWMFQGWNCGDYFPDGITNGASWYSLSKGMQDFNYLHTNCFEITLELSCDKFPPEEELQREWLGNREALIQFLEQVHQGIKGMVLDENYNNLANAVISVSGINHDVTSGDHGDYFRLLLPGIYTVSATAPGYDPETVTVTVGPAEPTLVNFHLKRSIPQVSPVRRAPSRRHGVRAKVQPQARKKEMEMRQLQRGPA

Carboxypeptidase B = molecular target: T3, Carboxypeptidase B (Sus scrofa, UniProt P09955); assay: Inhibition of porcine pancreatic carboxypeptidase B
T3 sequence (P09955 whole entry): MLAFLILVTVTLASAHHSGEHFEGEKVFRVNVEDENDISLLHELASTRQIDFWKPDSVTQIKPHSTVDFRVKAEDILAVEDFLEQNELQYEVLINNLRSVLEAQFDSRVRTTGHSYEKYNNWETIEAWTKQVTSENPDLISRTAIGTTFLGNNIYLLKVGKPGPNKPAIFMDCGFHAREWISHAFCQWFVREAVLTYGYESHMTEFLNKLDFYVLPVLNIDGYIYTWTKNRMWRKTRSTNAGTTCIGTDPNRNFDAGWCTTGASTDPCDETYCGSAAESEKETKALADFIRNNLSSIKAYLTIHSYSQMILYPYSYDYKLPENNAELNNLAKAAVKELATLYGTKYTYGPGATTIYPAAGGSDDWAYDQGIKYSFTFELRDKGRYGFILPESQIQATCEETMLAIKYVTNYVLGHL

[2] = Selectivity for bovine pancreatic carboxypeptidase A over porcine pancreatic carboxypeptidase B
Oryctolagus cuniculus [3] = assay: Inhibition of thrombus weight in iv dosed anesthetized rabbit at 80 nM relative to control; type: functional
Outline: (§1)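 Anesthetized rabbits given compound by iv infusion to reach projected free plasma levels of about 8, 80 or 800 nM. Thrombus weight (thrombus formation) was compared with vehicle-treated animals. t-PA at 10 µg/kg/min served as comparator. Group sizes were n = 3–6, with vehicle n = 5–13.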

[4] = Renal elimination in dog at 0.6 mg/kg, iv by urinary excretion studies; type: ADME, organism-based, Canis lupus familiaris; design: dose 0.6 mg/kg, route intravenous; settings: urine, read-out: Activity
Outline: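 Urinary excretion study in a dog after an iv dose. Unchanged drug recovered in the urine was quantified as a percentage of the dose.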

[5] = Hydrophilicity, log D of the compound; type: physicochemical; settings: octanol/water
[6] = Plasma clearance in dog at 0.6 mg/kg, iv; type: ADME, organism-based, Canis lupus familiaris; design: dose 0.6 mg/kg, route intravenous
Outline: (§2)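 Single iv bolus of 0.6 mg/kg given to a dog. Total plasma clearance, volume of distribution and terminal elimination half-life were derived from the plasma pharmacokinetics.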

[7] = Volume of distribution in dog at 0.6 mg/kg, iv; type: ADME, organism-based, Canis lupus familiaris; design: dose 0.6 mg/kg, route intravenous; settings: in vivo, read-out: Vdss; outline: as §2
[8] = Terminal elimination in dog at 0.6 mg/kg, iv; type: ADME, organism-based, Canis lupus familiaris; design: dose 0.6 mg/kg, route intravenous; settings: in vivo; outline: as §2
[9] = Bioavailability in rat; type: ADME, organism-based; settings: in vivo
[10] = Bioavailability in dog at 1 mg/kg, po; type: ADME, organism-based, Canis lupus familiaris; settings: in vivo
Outline: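 Oral dosing at 1 mg/kg in dog for pharmacokinetic studies. Oral bioavailability was derived relative to iv dosing.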

Oryctolagus cuniculus [11] = assay: Antithrombotic efficacy in anesthetized rabbit assessed as inhibition of thrombus formation at 800 nM relative to control; type: functional; outline: as §1
[12] = Tmax in human; type: ADME, organism-based; settings: in vivo
Outline: (§3)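 Human pharmacokinetics after iv and oral dosing. Oral bioavailability and Tmax were determined, including with and without co-administration with food.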

[13] = Oral bioavailability in human; type: ADME, organism-based; settings: in vivo; outline: as §3

| SMILES | Ki (Carboxypeptidase B2) | further results |
| --- | --- | --- |
| Cn1cnc(C[C@H](NCCN)C(=O)O)c1 | 235 nM |  |
| CCn1cnc(C[C@H](NCCN)C(=O)O)c1 | 250 nM |  |
| NCCN[C@@H](Cc1c[nH]cn1)C(=O)O |  | Ki [1]: > 10000 nM |
| CC(C)Cn1cnc(C[C@H](NCCN)C(=O)O)c1 | 100 nM |  |
| NCCN[C@@H](Cc1cn(Cc2ccccc2)cn1)C(=O)O | 269 nM |  |
| CCCn1cnc(C[C@H](NCCN)C(=O)O)c1 | 84 nM |  |
| CCCCn1cnc(C[C@H](NCCN)C(=O)O)c1 | 70 nM |  |
| CCCn1cnc(C[C@@H](CCCN)C(=O)O)c1 | > 700 nM |  |
| NCCN[C@@H](Cc1cn(CCc2ccccc2)cn1)C(=O)O | 140 nM |  |
| NCCN[C@@H](Cc1cn(CC2CCC2)cn1)C(=O)O | 124 nM |  |
| NCCN[C@H](Cc1c[nH]cn1)C(=O)O | 17000 nM |  |
| CCCCCn1cnc(C[C@H](NCCN)C(=O)O)c1 | 160 nM |  |
| CC(C)n1cnc(C[C@H](NCCN)C(=O)O)c1 | 430 nM |  |
| NCCN[C@@H](Cc1cn(CCCO)cn1)C(=O)O | 111 nM |  |
| NC(N)=NCCCC(CS)C(=O)O (racemic) | 4 nM | Ki [1]: 2 nM; Ki (Carboxypeptidase B): 0.42 nM |
| NCCCC(CS)C(=O)O (racemic) | 300 nM |  |
| NCCCC(Cc1c[nH]cn1)C(=O)O (racemic) | 140 nM |  |
| CCCn1cnc(CC(CCCN)C(=O)O)c1 (racemic) | 46 nM |  |
| O=C(O)C(CS)Cc1ccccc1 (racemic) |  | Selectivity ratio [2]: > 10000 |
| CCCn1cnc(C[C@H](CCCN)C(=O)O)c1 [UK-396,082] | 10 nM | Inhibition (Oryctolagus cuniculus [3]): 37%; dose excreted [4]: 96%; logD [5]: -2.8; clearance [6]: 3.1 mL/min/kg; Vd [7]: 0.35 L/kg; half-life [8]: 1.4 h; bioavailability [9]: 20%; bioavailability [10]: 42%; Inhibition (Oryctolagus cuniculus [11]): 36%; Tmax [12]: 4 h; bioavailability [13]: 23% |
